{"data": "Results collected from several papers", "effect on": "metabolic stability", "species": "human"}
{"Structure (SMILES)": "COc1cc(-c2cc(C(C)=O)n3ccccc23)c(OC)cc1Cn1ccnc1", "test system": "liver microsomes", "setting": "pH 7.4", "measurement": "scaled CLint", "value": "15.6 mL/min/kg"}
{"Structure (SMILES)": "CCOCC(=O)N1CCC[C@H](C(=O)NCc2nc(-c3ccc(C)nc3)cs2)C1", "test system": "hepatocytes", "setting": "0.5 µM", "measurement": "scaled CLint", "value": "33 mL/min/kg"}
{"Structure (SMILES)": "C[C@H](O)c1ccc(NS(=O)(=O)c2ccc(OCC3CCC3)c(Cl)c2)c2nn(C)cc12", "test system": "hepatocytes", "setting": "1 µM", "measurement": "hepatocyte CLint", "value": "167 µL/min/10⁶ cells"}
{"Structure (SMILES)": "COCC(=O)N1CCC[C@H](C(=O)NCc2nc(-c3ccccc3)cs2)C1", "test system": "liver microsomes", "setting": "0.5 µM", "measurement": "microsomal CLint", "value": "< 7 µL/min/mg"}
{"Structure (SMILES)": "Cc1cc(S(=O)(=O)NC2CC(N3CCN(CC4CCN(c5cccc6c5n(C)c(=O)n6C5CCC(=O)NC5=O)CC4)C4(CC4)C3)C2)ccc1Nc1ncc(C(F)(F)F)c(N2CCC[C@](C)(O)C2)n1 (stereo partly drawn)", "test system": "liver microsomes", "setting": "1 µM", "measurement": "scaled CLint", "value": "34 mL/min/kg"}
{"Structure (SMILES)": "Cc1ccc(-c2csc(CNC(=O)[C@H]3CCCN(C(=O)[C@H]4CCC(C)(C)O4)[C@H]3C)n2)cn1", "test system": "liver microsomes", "setting": "0.5 µM", "measurement": "microsomal CLint", "value": "155 µL/min/mg"}
{"Structure (SMILES)": "O=c1c2ccc(OCc3ccc(OC(F)(F)F)cc3)cc2[nH]c2cc(Cl)cc(F)c12", "test system": "liver microsomes", "setting": "1 µM, pH 7.4", "measurement": "microsomal CLint", "value": "14.9 µL/min/mg"}
{"Structure (SMILES)": "Cc1cc(S(=O)(=O)NC2CCC(CC3CCN(c4ccc(C5CCC(=O)NC5=O)cc4)CC3)CC2)ccc1Nc1ncc(C(F)(F)F)c(N2CCC[C@](C)(O)C2)n1 (stereo partly drawn)", "test system": "liver microsomes", "setting": "1 µM", "measurement": "scaled CLint", "value": "17 mL/min/kg"}
{"Structure (SMILES)": "NCCOCC(=O)N1CCC[C@H](C(=O)NCc2nc(-c3ccc(C(F)(F)F)cc3)cs2)C1", "test system": "hepatocytes", "setting": "0.5 µM", "measurement": "scaled CLint", "value": "< 3.4 mL/min/kg"}
{"Structure (SMILES)": "CCCN(CCC)CCOc1ccc2c(=O)c3c([nH]c2c1)CCCC3", "test system": "liver microsomes", "setting": "1 µM, pH 7.4", "measurement": "microsomal CLint", "value": "17.5 µL/min/mg"}
{"Structure (SMILES)": "Cc1cc(S(=O)(=O)N[C@H]2CC[C@H](CN3CCN(c4cccc(NC5CCC(=O)NC5=O)c4)CC3)CC2)ccc1Nc1ncc(C(F)(F)F)c(N2CCC[C@](C)(O)C2)n1 (stereo partly drawn)", "test system": "liver microsomes", "setting": "1 µM", "measurement": "scaled CLint", "value": "< 14 mL/min/kg"}
{"Structure (SMILES)": "CC(C)(C)OC(=O)N1CCC(Oc2ccc3c(=O)c4c(F)cc(Cl)cc4[nH]c3c2)C1 (stereo not drawn)", "test system": "liver microsomes", "setting": "1 µM, pH 7.4", "measurement": "microsomal CLint", "value": "17.3 µL/min/mg"}
{"Structure (SMILES)": "Cc1cc(S(=O)(=O)N[C@H]2C[C@H](CN3CCN(c4ccc(C5CCC(=O)NC5=O)c(Cl)c4)CC3)C2)ccc1Nc1ncc(C(F)(F)F)c(N2CCC[C@](C)(O)C2)n1 (stereo partly drawn)", "test system": "liver microsomes", "setting": "1 µM", "measurement": "scaled CLint", "value": "21 mL/min/kg"}
{"Structure (SMILES)": "O=C(NCc1nc(-c2ccc(C(F)(F)F)cc2)cs1)[C@H]1CCCN(C(=O)CO[C@H]2CCCNC2)C1", "test system": "liver microsomes", "setting": "0.5 µM", "measurement": "microsomal CLint", "value": "13 µL/min/mg"}
{"Structure (SMILES)": "CCCN(CCC)CCNc1ccc2c(=O)c3c([nH]c2c1)CCCC3", "test system": "liver microsomes", "setting": "1 µM, pH 7.4", "measurement": "microsomal CLint", "value": "21.4 µL/min/mg"}
{"Structure (SMILES)": "N[C@H](COCC(=O)N1CCC[C@H](C(=O)NCc2nc(-c3ccc(C(F)(F)F)cc3)cs2)C1)c1ccccc1", "test system": "liver microsomes", "setting": "0.5 µM", "measurement": "microsomal CLint", "value": "80 µL/min/mg"}
{"Structure (SMILES)": "C=CCn1c(=O)c2cnc(Nc3ccc(N4CCN(C)CC4)cc3)nc2n1-c1cccc(C(C)(C)O)n1", "test system": "liver microsomes", "measurement": "scaled CLint", "value": "77 mL/min/kg"}
{"Structure (SMILES)": "O=c1c2ccc(Oc3ccc(OC(F)(F)F)cc3)cc2[nH]c2cc(Cl)c(F)cc12", "test system": "liver microsomes", "setting": "1 µM, pH 7.4", "measurement": "microsomal CLint", "value": "5.07 µL/min/mg"}
{"Structure (SMILES)": "C[C@H]1[C@@H](C(=O)NCc2nc(-c3ccc(C#N)cc3)cs2)CCCN1C(=O)[C@H]1CCO1", "test system": "liver microsomes", "setting": "0.5 µM", "measurement": "microsomal CLint", "value": "131 µL/min/mg"}
{"Structure (SMILES)": "CNS(=O)(=O)c1ccc(Nc2ncc(C(F)(F)F)c([C@H]3CC[C@@](C)(O)CC3)n2)c(C)c1", "test system": "liver microsomes", "setting": "1 µM", "measurement": "scaled CLint", "value": "< 14 mL/min/kg"}
{"Structure (SMILES)": "O=c1c2c([nH]c3cc(Oc4cccc(OC(F)(F)F)c4)ccc13)CCCC2", "test system": "liver microsomes", "setting": "1 µM, pH 7.4", "measurement": "microsomal CLint", "value": "1.66 µL/min/mg"}
{"Structure (SMILES)": "CNS(=O)(=O)c1ccc(Nc2ncc(C(F)(F)F)c(N3CCC[C@](C)(O)C3)n2)c(C)c1", "test system": "liver microsomes", "setting": "1 µM", "measurement": "scaled CLint", "value": "29 mL/min/kg"}
{"Structure (SMILES)": "O=c1c2cccc(Oc3ccc(OC(F)(F)F)cc3)c2[nH]c2cc(Cl)cc(F)c12", "test system": "liver microsomes", "setting": "1 µM, pH 7.4", "measurement": "microsomal CLint", "value": "6.75 µL/min/mg"}
{"Structure (SMILES)": "Cc1cc(S(=O)(=O)N[C@H]2CC[C@H](CN3CCN(c4ccc(NC5CCC(=O)NC5=O)cc4F)CC3)CC2)ccc1Nc1ncc(C(F)(F)F)c(N2CCC[C@](C)(O)C2)n1 (stereo partly drawn)", "test system": "liver microsomes", "setting": "1 µM", "measurement": "scaled CLint", "value": "< 14 mL/min/kg"}
{"Structure (SMILES)": "CCCCN(CCCC)CCCOc1ccc2c(=O)c3c([nH]c2c1)CCCC3", "test system": "liver microsomes", "setting": "1 µM, pH 7.4", "measurement": "microsomal CLint", "value": "91.8 µL/min/mg"}
{"Structure (SMILES)": "Cc1cc(S(=O)(=O)N[C@]2(C)C[C@@H](N3CCN(CC4CCN(c5ccc6c(c5F)n(C)c(=O)n6C5CCC(=O)NC5=O)CC4)CC3)C2)ccc1Nc1ncc(C(F)(F)F)c(N2CCC[C@](C)(O)C2)n1 (stereo partly drawn)", "test system": "liver microsomes", "setting": "1 µM", "measurement": "scaled CLint", "value": "120 mL/min/kg"}
{"Structure (SMILES)": "COCC(=O)N1CCC[C@H](C(=O)NCc2nc(-c3ccc(F)cc3)cs2)C1", "test system": "liver microsomes", "setting": "0.5 µM", "measurement": "microsomal CLint", "value": "14 µL/min/mg"}
